In ChEMBL document CHEMBL1142735, “Discovery of a new series of centrally active tricyclic isoxazoles combining serotonin (5-HT) reuptake inhibition with alpha2-adrenoceptor blocking activity” (J Med Chem, 2005):

Key:
[1] = target: Sodium-dependent dopamine transporter (Rattus norvegicus, UniProt P23977); assay: Inhibition of [3H]WIN-35428 binding to Dopamine transporter of rat striatum; format: tissue-based
In short: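 Competition binding using rat striatum membranes incubated with the radioligand under optimized conditions, separated by filtration.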

[2] = target: T1, 5-hydroxytryptamine receptor 1A (Homo sapiens, UniProt P08908); assay: Inhibition of [3H]8-OH-DPAT binding to 5-hydroxytryptamine 1A receptor
T1 sequence (P08908 whole entry): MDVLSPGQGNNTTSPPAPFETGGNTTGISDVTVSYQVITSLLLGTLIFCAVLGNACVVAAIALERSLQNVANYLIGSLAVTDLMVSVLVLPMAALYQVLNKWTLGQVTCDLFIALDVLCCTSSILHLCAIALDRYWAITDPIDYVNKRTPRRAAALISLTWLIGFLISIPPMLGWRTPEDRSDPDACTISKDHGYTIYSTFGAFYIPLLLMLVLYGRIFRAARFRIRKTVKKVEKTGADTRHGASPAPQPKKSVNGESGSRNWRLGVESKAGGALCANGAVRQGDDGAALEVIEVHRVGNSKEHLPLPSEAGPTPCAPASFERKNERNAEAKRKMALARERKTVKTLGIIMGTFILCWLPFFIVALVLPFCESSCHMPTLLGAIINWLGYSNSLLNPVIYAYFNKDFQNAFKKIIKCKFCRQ
In short: (§1)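 Radioligand competition binding on membranes from cell lines carrying the human target, incubated with the labelled ligand under optimized conditions. Separation by filtration, except α1A and D3, which used scintillation proximity assay.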

Histamine H1 receptor = Histamine H1 receptor (Homo sapiens, UniProt P35367); assay: Inhibition of [3H]pyrilamine binding to Histamine H1 receptor
Chain of Histamine H1 receptor (P35367 whole entry): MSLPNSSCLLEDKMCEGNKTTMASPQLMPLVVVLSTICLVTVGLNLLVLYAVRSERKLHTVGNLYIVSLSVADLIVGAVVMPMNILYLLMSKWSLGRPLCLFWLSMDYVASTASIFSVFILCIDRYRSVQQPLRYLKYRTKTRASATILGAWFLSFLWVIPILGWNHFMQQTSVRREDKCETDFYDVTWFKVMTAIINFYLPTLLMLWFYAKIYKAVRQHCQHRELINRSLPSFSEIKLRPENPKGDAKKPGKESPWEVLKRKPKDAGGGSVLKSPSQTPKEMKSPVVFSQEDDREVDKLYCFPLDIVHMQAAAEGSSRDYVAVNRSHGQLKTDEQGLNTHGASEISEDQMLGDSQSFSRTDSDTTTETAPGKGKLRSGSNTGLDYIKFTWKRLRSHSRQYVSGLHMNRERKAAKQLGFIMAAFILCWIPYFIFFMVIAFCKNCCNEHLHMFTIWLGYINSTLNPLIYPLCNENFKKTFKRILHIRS
In short: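 Radioligand competition on membranes from a cell line transfected with the human target, incubated under optimized conditions. Stopped by rapid filtration. Ki by Cheng-Prusoff.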

[3] = target: Norepinephrine transporter (Rattus norvegicus, UniProt Q9WTR4); assay: Inhibition of [3H]-nisoxetine binding to Norepinephrine transporter from rat cortex
Chain of Norepinephrine transporter (Q9WTR4 whole entry): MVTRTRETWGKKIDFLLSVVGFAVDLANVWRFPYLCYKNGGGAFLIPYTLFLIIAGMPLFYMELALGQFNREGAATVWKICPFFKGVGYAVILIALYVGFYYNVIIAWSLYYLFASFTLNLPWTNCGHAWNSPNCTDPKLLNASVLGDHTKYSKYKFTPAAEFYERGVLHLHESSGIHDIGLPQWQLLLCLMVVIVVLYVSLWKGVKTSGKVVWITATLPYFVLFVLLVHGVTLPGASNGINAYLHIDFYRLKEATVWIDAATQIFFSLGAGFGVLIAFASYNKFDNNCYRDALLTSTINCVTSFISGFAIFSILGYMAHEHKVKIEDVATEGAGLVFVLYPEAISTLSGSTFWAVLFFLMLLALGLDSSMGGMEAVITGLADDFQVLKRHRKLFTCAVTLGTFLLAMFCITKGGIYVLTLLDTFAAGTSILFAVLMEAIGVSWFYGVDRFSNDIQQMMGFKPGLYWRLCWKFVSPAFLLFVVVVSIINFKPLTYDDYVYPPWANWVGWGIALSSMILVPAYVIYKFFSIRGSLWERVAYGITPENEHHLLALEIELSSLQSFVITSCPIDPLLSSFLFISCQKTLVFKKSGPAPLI
In short: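 Radioligand competition on rat cortex membranes, incubated under optimized conditions. Stopped by rapid filtration. Ki by Cheng-Prusoff.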

[4] = target: T2, 5-hydroxytryptamine receptor 2C (Homo sapiens, UniProt P28335); assay: Inhibition of [3H]- mesulergine binding to 5-hydroxytryptamine 2C receptor; in short: as §1
T2 sequence (P28335 whole entry): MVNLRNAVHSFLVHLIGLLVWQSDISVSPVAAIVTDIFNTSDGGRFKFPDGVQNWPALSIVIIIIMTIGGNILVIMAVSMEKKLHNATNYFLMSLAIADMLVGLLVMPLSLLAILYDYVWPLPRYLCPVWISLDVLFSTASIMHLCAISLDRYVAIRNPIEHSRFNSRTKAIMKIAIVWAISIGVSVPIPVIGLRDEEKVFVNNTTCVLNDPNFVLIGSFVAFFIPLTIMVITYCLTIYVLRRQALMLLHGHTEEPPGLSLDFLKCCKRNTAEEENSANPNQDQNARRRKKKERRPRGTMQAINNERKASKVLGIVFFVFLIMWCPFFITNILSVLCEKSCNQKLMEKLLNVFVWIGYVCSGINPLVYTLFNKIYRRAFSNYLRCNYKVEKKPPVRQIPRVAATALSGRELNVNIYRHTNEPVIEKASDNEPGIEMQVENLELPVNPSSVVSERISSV

[5] = target: 5-hydroxytryptamine receptor 2A (Homo sapiens, UniProt P28223); assay: Inhibition of [125I]- R91150 binding to 5-hydroxytryptamine 2A receptor; in short: as §1
Chain of 5-hydroxytryptamine receptor 2A (P28223 whole entry): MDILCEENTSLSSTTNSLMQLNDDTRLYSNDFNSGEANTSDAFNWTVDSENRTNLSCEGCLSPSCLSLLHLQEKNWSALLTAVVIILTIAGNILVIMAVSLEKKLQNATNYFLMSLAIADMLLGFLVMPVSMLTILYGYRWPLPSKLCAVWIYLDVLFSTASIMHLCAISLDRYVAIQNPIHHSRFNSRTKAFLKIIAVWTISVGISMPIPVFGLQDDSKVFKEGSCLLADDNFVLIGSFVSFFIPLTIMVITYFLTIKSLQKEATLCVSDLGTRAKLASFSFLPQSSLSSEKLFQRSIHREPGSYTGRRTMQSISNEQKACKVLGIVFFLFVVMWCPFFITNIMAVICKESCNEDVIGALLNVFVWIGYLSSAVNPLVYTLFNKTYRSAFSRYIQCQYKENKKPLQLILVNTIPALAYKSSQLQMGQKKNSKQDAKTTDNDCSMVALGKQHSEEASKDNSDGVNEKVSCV

[6] = target: T3, Adrenergic receptor alpha-1 (Homo sapiens, UniProt P35348+P25100+P35368); assay: Inhibition of [3H]- prazosin binding to alpha-1 adrenergic receptor; format: protein assay; in short: as §1
T3 sequence (P35348 whole entry): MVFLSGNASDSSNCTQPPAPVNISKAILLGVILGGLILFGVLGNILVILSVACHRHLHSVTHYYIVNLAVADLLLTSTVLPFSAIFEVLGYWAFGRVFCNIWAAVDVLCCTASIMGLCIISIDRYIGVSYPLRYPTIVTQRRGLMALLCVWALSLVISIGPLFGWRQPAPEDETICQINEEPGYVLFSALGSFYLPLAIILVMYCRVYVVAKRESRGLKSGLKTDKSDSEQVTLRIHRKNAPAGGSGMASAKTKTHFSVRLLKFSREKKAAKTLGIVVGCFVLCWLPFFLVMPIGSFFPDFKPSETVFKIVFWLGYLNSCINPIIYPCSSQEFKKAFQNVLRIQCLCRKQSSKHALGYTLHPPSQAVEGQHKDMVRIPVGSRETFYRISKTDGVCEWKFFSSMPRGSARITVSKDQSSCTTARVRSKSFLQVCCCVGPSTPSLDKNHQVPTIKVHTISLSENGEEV
T3 sequence (P25100 whole entry): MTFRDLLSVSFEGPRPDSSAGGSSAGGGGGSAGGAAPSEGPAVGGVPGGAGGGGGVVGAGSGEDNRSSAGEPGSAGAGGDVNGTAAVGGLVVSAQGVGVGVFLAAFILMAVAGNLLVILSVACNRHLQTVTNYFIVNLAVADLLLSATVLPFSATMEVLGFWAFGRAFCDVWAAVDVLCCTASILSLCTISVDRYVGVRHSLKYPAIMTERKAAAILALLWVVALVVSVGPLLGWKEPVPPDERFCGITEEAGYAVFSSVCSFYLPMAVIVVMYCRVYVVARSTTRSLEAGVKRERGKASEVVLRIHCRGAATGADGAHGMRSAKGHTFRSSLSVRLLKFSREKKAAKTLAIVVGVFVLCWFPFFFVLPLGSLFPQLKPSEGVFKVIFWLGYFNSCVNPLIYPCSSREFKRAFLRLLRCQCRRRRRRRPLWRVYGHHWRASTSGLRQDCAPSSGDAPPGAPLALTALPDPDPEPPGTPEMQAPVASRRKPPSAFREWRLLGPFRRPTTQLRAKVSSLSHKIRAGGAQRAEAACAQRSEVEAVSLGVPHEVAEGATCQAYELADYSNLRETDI
T3 sequence (P35368 whole entry): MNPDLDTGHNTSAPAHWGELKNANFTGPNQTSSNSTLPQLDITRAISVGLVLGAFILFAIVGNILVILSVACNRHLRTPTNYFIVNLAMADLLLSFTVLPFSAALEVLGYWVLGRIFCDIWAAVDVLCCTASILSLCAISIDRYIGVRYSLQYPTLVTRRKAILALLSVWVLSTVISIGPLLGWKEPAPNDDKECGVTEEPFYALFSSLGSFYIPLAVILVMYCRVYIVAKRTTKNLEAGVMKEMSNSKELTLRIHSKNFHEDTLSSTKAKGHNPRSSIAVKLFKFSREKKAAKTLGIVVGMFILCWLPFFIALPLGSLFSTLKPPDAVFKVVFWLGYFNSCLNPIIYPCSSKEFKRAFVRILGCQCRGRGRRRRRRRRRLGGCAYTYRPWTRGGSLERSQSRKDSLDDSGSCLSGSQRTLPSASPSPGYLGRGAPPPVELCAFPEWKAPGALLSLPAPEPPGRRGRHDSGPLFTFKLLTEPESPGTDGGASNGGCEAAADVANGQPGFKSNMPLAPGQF

D(2) dopamine receptor = D(2) dopamine receptor (Homo sapiens, UniProt P14416); assay: Inhibition of [3H]spiperone binding to Dopamine receptor D2; in short: as §1
Chain of D(2) dopamine receptor (P14416 whole entry): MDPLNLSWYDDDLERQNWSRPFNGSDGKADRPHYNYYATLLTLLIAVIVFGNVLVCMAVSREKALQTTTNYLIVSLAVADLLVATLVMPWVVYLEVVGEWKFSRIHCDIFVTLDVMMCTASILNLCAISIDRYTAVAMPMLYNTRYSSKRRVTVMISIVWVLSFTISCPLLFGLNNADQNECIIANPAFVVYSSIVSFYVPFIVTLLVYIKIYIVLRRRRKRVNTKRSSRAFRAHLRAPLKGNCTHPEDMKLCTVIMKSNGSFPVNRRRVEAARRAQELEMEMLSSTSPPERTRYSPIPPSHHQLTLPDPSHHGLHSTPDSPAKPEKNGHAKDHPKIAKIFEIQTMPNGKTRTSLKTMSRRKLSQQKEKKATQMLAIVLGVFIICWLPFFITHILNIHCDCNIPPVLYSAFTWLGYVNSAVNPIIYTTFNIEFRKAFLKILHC

[7] = target: 5-hydroxytryptamine receptor 7 (Homo sapiens, UniProt P34969); assay: Inhibition of [3H]5-HT binding to 5-hydroxytryptamine 7 receptor; in short: as §1
Chain of 5-hydroxytryptamine receptor 7 (P34969 whole entry): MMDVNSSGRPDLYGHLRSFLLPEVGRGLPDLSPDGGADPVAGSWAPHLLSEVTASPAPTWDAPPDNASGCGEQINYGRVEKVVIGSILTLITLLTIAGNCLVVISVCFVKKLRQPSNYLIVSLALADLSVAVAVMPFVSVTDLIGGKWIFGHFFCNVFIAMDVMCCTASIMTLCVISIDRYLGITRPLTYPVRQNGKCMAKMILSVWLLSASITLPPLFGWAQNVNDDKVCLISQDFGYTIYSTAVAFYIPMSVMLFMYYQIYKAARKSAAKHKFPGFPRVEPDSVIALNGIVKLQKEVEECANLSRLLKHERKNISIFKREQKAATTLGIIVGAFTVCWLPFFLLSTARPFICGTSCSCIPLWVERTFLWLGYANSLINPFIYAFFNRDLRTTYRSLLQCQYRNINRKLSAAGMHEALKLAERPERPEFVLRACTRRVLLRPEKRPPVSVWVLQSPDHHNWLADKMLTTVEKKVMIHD

Rattus norvegicus [8] = assay: Effective dose concentration for antagonism ofpCA-Induced excitation was determined by subcutaneous administration; format: functional, organism-based
In short: (§2)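 Male Wistar rats (200-250 g), fasted overnight, given test compound or solvent sc before challenge. Loss of righting induced by medetomidine 0.10 mg/kg iv; reversal means no loss of righting. Excitation induced by pCA 5 mg/10 mL/kg sc and scored 0-3 over 15 min starting 45 min after pCA; inhibition means score <2.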

Rattus norvegicus [9] = assay: Effective dose concentration for reversal of medetomidine-Induced loss of righting was determined by subcutaneous administration; format: functional, organism-based; in short: as §2
[10] = target: Sodium-dependent serotonin transporter (Homo sapiens, UniProt P31645); assay: Binding affinity for serotonin transporter
Chain of Sodium-dependent serotonin transporter (P31645 whole entry): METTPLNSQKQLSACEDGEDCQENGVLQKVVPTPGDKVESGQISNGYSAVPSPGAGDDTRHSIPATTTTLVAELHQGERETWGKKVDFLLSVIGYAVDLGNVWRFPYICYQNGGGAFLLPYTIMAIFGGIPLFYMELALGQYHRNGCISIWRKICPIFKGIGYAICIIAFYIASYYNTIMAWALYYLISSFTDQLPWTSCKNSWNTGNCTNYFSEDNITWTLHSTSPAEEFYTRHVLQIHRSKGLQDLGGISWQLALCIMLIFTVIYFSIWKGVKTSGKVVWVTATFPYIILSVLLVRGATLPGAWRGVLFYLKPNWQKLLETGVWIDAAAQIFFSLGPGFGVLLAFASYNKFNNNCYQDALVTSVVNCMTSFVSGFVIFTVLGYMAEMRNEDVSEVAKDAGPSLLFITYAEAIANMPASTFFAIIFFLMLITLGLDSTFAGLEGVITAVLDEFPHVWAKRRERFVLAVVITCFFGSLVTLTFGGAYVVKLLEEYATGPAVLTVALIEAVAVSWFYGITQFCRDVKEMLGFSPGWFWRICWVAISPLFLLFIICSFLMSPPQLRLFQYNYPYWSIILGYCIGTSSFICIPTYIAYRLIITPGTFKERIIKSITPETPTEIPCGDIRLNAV
In short: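 Human platelet membranes (50 µg protein) in 50 mM Tris-HCl pH 7.4 with 120 mM NaCl and 5 mM KCl. Competition against [3H]paroxetine (0.5 nM), 60 min at 25 °C. Nonspecific binding defined with imipramine (1 µM). Filtration over 0.1% PEI-presoaked GF/B, washed with incubation buffer. Sigmoidal fit of specific binding; Ki via Cheng-Prusoff.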

[11] = target: T4, Alpha-2C adrenergic receptor (Homo sapiens, UniProt P18825); assay: Binding affinity for alpha-2C adrenergic receptor
T4 sequence (P18825 whole entry): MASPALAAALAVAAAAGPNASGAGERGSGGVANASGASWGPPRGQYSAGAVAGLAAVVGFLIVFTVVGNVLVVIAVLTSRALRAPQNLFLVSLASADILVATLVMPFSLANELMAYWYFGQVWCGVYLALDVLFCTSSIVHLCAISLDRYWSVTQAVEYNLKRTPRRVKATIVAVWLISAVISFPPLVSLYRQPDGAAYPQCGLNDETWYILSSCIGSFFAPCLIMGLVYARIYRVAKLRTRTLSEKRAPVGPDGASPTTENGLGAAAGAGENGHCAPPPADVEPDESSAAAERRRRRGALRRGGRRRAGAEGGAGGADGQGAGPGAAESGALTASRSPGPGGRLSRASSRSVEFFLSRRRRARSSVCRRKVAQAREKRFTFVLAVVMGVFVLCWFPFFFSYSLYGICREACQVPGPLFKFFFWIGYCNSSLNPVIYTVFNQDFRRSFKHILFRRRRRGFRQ
In short: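 Human alpha2C receptor stably expressed in CHO cell membranes (5-10 µg protein) in 25 mM glycylglycine, pH 7.6. Competition against [3H]rauwolscine (1 nM), 30 min at 25 °C. Nonspecific binding defined with spiroxatrine (1 µM). Rapid filtration over GF/B, washed with ice-cold 50 mM Tris-HCl pH 8.0, scintillation counting. Sigmoidal curves fitted; Ki by Cheng-Prusoff.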

D(4) dopamine receptor = target: T5, D(4) dopamine receptor (Homo sapiens, UniProt P21917); assay: Inhibition of [3H]spiperone binding to Dopamine receptor D4; in short: as §1
T5 sequence (P21917 whole entry): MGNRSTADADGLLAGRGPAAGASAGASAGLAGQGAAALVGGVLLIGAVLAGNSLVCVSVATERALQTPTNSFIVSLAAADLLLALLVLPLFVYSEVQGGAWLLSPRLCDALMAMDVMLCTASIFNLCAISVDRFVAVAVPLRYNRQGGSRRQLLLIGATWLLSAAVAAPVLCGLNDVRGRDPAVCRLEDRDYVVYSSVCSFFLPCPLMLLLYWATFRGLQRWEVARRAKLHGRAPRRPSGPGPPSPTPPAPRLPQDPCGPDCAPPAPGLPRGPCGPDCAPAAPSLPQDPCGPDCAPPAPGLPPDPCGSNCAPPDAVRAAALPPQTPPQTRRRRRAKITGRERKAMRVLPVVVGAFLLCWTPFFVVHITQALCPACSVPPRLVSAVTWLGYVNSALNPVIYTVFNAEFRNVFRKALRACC

Rattus norvegicus [12] = assay: Effective dose for antagonism ofpCA-Induced excitation was determined by oral administration; format: functional
In short: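 Oral pretreatment of overnight-fasted male Wistar rats (200-250 g), then medetomidine 0.10 mg/kg iv (reversal means no loss of righting) or pCA 5 mg/kg sc (excitation scored 0-3 over 15 min from 45 min after pCA; inhibition means score <2). Doses taken from a geometric series.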

Chain of Sodium-dependent dopamine transporter (P23977 whole entry): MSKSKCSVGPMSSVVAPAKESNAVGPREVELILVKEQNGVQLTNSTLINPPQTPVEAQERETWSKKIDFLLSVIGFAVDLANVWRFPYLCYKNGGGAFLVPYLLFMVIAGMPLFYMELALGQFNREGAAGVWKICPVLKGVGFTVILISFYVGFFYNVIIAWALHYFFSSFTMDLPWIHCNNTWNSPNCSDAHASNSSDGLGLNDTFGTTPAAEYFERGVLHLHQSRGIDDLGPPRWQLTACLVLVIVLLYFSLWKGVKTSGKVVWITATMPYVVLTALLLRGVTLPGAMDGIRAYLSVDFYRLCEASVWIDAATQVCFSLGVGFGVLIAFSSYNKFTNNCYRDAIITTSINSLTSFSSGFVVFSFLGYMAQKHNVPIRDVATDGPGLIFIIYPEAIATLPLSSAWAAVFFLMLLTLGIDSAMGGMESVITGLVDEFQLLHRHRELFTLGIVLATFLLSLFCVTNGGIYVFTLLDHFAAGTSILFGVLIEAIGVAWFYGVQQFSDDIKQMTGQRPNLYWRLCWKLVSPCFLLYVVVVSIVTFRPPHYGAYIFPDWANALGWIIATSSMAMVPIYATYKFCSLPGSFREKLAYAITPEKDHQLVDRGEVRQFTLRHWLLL

Ki [1]	Ki [2]	Ki (Histamine H1 receptor)	Ki [3]	Ki [4]	Ki [5]	Ki [6]	Ki (D(2) dopamine receptor)	Ki [7]	ED50 (Rattus norvegicus [8])	ED50 (Rattus norvegicus [9])	Ki [10]	Ki [11]	Ki (D(4) dopamine receptor)	SMILES	ED50 (Rattus norvegicus [12])
> 1000 nM	770 nM	> 1000 nM	365 nM	> 1000 nM	> 1000 nM	> 1000 nM	> 1000 nM	> 1000 nM						Fc1ccc2c(c1)CC(CC1CN=CN1)C2 (stereo not drawn)	
									7.9 mg/kg	2.5 mg/kg	15 nM	3.6 nM		COc1cc2c(cc1OC)C1=NO[C@@H](CN3CCN(C/C=C(\C)c4ccccc4)CC3)[C@@H]1CN2	
> 1000 nM	> 1000 nM	> 1000 nM	> 1000 nM	> 1000 nM	> 1000 nM	> 1000 nM	> 1000 nM						234 nM	COc1cccc2c1CCC[C@H]2CN(C)CCc1ccc2ccoc2c1	> 10 mg/kg
